Results on three compounds are retold here after ChEMBL document CHEMBL1151761, “Radiohalogenated prostate-specific membrane antigen (PSMA)-based ureas as imaging agents for prostate cancer” (J Med Chem, 2008).

By Ki is commonly meant a measure of affinity in units of concentration, obtained from inhibition or displacement. Lower therefore signals a stronger hold on the target.

A short description of series [1]: Biodistribution in PC3 PIP tumor of PSMA expressing human PC3 PIP and PSMA deficient human PC3 flu cells xenografted SCID mouse at 2 uCi, iv after 30 mins. To be noted: in vivo, 0.5 h. Type of series: ADME, organism-based. A digest of the protocol:
(§1)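 Male SCID mice carried subcutaneous PSMA+ PC-3 PIP (left shoulder) and PC-3 flu (right shoulder) xenografts, 1-5 × 10^6 cells in HBSS, and were used at 3-5 mm tumor diameter. Tail-vein injection of 2 µCi radioligand; four mice per time point, killed by cervical dislocation. %ID/g from a standard dilution of the dose, decay-corrected, mean ± SD; PIP tumor:organ ratios.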
A general note: Xenograft models place foreign cells or tissue in a host animal.

The nature of series [2]: Biodistribution in large intestine of PSMA expressing human PC3 PIP and PSMA deficient human PC3 flu cells xenografted SCID mouse at 2 uCi, iv after 30 mins. Type of series: ADME, organism-based. Conditions: in vivo, 0.5 h. A digest of the protocol: as §1
Series [3] can be described thus: Biodistribution in small intestine of PSMA expressing human PC3 PIP and PSMA deficient human PC3 flu cells xenografted SCID mouse at 2 uCi, iv after 5 hrs. The class given is ADME, organism-based. To be noted: in vivo. A digest of the protocol:
as §1

Series [4] is described as follows: Biodistribution in small intestine of PSMA expressing human PC3 PIP and PSMA deficient human PC3 flu cells xenografted SCID mouse at 2 uCi, iv after 60 mins. Conditions: in vivo, 1 h. The class given is ADME, organism-based. The procedure, abridged: as §1
A short description of series [5]: Biodistribution in large intestine of PSMA expressing human PC3 PIP and PSMA deficient human PC3 flu cells xenografted SCID mouse at 2 uCi, iv after 60 mins. To be noted: in vivo, 1 h. Type of series: ADME, organism-based. The procedure, abridged: as §1
Series [6] in a line: Biodistribution in large intestine of PSMA expressing human PC3 PIP and PSMA deficient human PC3 flu cells xenografted SCID mouse at 2 uCi, iv after 5 hrs. Conditions: in vivo. Type of series: ADME, organism-based. The procedure, abridged:
as §1

A short description of series [7]: Biodistribution in PC3 flu tumor of PSMA expressing human PC3 PIP and PSMA deficient human PC3 flu cells xenografted SCID mouse at 2 uCi, iv after 30 mins. Type of series: ADME, organism-based. To be noted: in vivo, 0.5 h. The procedure, abridged:
as §1

A short description of series [8]: Biodistribution in PC3 flu tumor of PSMA expressing human PC3 PIP and PSMA deficient human PC3 flu cells xenografted SCID mouse at 2 uCi, iv after 60 mins. The class given is ADME, organism-based. To be noted: in vivo, 1 h. The procedure, abridged:
as §1

Series [9] can be described thus: Biodistribution in PC3 flu tumor of PSMA expressing human PC3 PIP and PSMA deficient human PC3 flu cells xenografted SCID mouse at 2 uCi, iv after 2 hrs. Type of series: ADME, organism-based. Conditions: in vivo. The procedure, abridged:
as §1

The nature of series [10]: Biodistribution in small intestine of PSMA expressing human PC3 PIP and PSMA deficient human PC3 flu cells xenografted SCID mouse at 2 uCi, iv after 30 mins. Conditions: in vivo, 0.5 h. Type of series: ADME, organism-based. The procedure, abridged: as §1
Series [11] is described as follows: Biodistribution in small intestine of PSMA expressing human PC3 PIP and PSMA deficient human PC3 flu cells xenografted SCID mouse at 2 uCi, iv after 2 hrs. Conditions: in vivo. The class given is ADME, organism-based. A digest of the protocol:
as §1

Series [12] can be described thus: Biodistribution in large intestine of PSMA expressing human PC3 PIP and PSMA deficient human PC3 flu cells xenografted SCID mouse at 2 uCi, iv after 2 hrs. The class given is ADME, organism-based. Conditions: in vivo. The procedure, abridged:
as §1

The nature of series [13]: Biodistribution in PC3 flu tumor of PSMA expressing human PC3 PIP and PSMA deficient human PC3 flu cells xenografted SCID mouse at 2 uCi, iv after 5 hrs. The class given is ADME, organism-based. To be noted: in vivo. The procedure, abridged:
as §1

Series [14] has as its target T1, Glutamate carboxypeptidase 2 (Homo sapiens, UniProt Q04609). Nature of the series: Inhibition of PSMA in human LNCaP cell extract using [3H]NAAG by radiometric assay. The class given is cell-free.
The target of series [15] is T1, Glutamate carboxypeptidase 2. In words: Inhibition of PSMA in human LNCaP cell extract using [3H]NAAG by fluorescence-based assay. Type of series: cell-free.

T1 sequence (Q04609 whole entry): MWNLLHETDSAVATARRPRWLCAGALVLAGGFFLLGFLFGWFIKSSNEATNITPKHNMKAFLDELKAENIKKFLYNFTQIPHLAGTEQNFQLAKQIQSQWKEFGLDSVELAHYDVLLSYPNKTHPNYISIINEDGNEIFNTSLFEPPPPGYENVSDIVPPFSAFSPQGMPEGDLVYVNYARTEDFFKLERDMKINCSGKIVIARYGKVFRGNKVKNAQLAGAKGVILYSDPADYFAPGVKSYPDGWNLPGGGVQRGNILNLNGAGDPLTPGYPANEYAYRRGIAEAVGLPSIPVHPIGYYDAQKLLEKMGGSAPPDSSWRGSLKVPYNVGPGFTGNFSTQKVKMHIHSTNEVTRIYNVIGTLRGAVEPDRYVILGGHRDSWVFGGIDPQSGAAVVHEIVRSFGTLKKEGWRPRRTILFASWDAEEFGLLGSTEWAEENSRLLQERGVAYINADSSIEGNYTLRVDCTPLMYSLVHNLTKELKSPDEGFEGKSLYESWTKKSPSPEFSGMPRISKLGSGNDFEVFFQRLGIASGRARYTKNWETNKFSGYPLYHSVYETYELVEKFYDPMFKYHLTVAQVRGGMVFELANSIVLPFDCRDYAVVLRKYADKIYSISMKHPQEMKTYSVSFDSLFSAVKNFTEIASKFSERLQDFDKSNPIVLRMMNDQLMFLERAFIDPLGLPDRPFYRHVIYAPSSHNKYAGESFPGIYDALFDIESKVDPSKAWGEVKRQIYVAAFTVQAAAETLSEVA

On to `O=C(O)CC[C@H](NC(=O)N[C@@H](CCCCNC(=O)c1ccc([125I])cc1)C(=O)O)C(=O)O`, for which the Drug uptake came out at 8.8 % ID/g in [1]; 1.4 % ID/g in [2]; 1.5 % ID/g in series [3]; 3.8 % ID/g in series [4]; 1 % ID/g in series [5]; 0.7 % ID/g in [6]. The Drug uptake in [7] came out at 1.8 % ID/g; in [8], 1.2 % ID/g; in series [9], 0.7 % ID/g; in series [10], 4.9 % ID/g; in [11] it was 1.5 % ID/g; in [12], 0.6 % ID/g. This compound displayed a Drug uptake in series [13] of 0.6 % ID/g.

On to `O=C(O)CC[C@H](NC(=O)N[C@@H](CCCCNC(=O)c1cncc([125I])c1)C(=O)O)C(=O)O`, for which the values for the Drug uptake in series [5], in series [7] and in series [8] were 0.6 % ID/g, 0.8 % ID/g and 0.6 % ID/g, respectively.

Regarding `O=C(O)CC[C@H](NC(=O)N[C@@H](CCCCNC(=O)c1ccc(F)cc1)C(=O)O)C(=O)O`, the Ki in series [14] was determined as 0.256 nM; in series [15], 0.194 nM.
